ChEMBL document CHEMBL1157127, “Aplysinopsin analogs: Synthesis and anti-proliferative activity of substituted (Z)-5-(N-benzylindol-3-ylmethylene)imidazolidine-2,4-diones” (Bioorg Med Chem, 2010)

How the values were obtained:
Assay type in all cases: functional, cell-based
[1] = system: NCI-H460; assay: Antiproliferative activity against human H460 cells after 24 hrs by trypan blue exclusion assay; conditions: NCI-H460, 24 h
Procedure, shortened: (§1)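 Cells from ATCC. MCF-7 and MDA-231 grown in DMEM with 10% FBS and 1% L-glutamine; A549 and H460 in RPMI 1640 with glutamine, glucose, HEPES, sodium pyruvate and 10% FBS; all at 37 °C, 5% CO2. Treated 24 h at 1, 5, 10, 20 and 40 µM, with DMSO vehicle control. Viability by trypan blue dye exclusion, mean ± SD of four wells.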

[2] = system: MCF7; assay: Antiproliferative activity against human MCF7 cells after 24 hrs by trypan blue exclusion assay; conditions: MCF7, 24 h; procedure, shortened: as §1
[3] = system: A549; assay: Antiproliferative activity against human A549 cells after 24 hrs by trypan blue exclusion assay; conditions: A549, 24 h; procedure, shortened: as §1
[4] = Antiproliferative activity against human MDA231 cells after 24 hrs by trypan blue exclusion assay; conditions: MDA-MB-231, 24 h; procedure, shortened: as §1

Structure (SMILES) | IC50 [1] | IC50 [2] | IC50 [3] | IC50 [4]
COc1ccc2c(c1)c(/C=C1\NC(=O)NC1=O)cn2Cc1ccccc1 | 28.4 µM | 7.2 µM | > 40 µM | 7 µM
N#Cc1ccc(Cn2cc(/C=C3\NC(=O)NC3=O)c3ccccc32)cc1 | 19.1 µM | 14.1 µM | > 40 µM | 17.6 µM
Cc1ccc2c(c1)c(/C=C1\NC(=O)NC1=O)cn2Cc1ccccc1 | 14.6 µM | 5.2 µM | 27.7 µM | 20.1 µM
O=C1NC(=O)/C(=C/c2cn(Cc3ccccc3)c3ccc(Cl)cc23)N1 | 26.9 µM | 9.2 µM | 29.7 µM | 18 µM
Cc1ccc(Cn2cc(/C=C3\NC(=O)NC3=O)c3ccccc32)cc1 | 26.1 µM | 20.2 µM | 34.8 µM | 22.1 µM
COC(=O)c1ccc(Cn2cc(/C=C3\NC(=O)NC3=O)c3ccccc32)cc1 | 30.8 µM | 15.4 µM | > 40 µM | 18.4 µM
COc1ccc(Cn2cc(/C=C3\NC(=O)NC3=O)c3cc(Br)ccc32)cc1 | 22.3 µM | 16.4 µM | 25.2 µM | 23.2 µM
O=c1[nH]cc(F)c(=O)[nH]1 [FLUOROURACIL] | 2.7 µM | 15.2 µM | 5.4 µM | 3.5 µM
O=C1NC(=O)/C(=C/c2cn(Cc3ccccc3Br)c3ccccc23)N1 | 16.9 µM | 4.4 µM | 39.5 µM | 21.8 µM
O=C1NC(=O)/C(=C/c2cn(Cc3ccccc3)c3ccccc23)N1 | 14.2 µM | 27.3 µM | > 40 µM | 15.7 µM
O=C1NC(=O)/C(=C/c2cn(Cc3ccc(F)cc3)c3ccccc23)N1 | 16.3 µM | 22.3 µM | 27.8 µM | 32.8 µM
O=C1NC(=O)/C(=C/c2cn(Cc3ccccc3)c3ccc(Br)cc23)N1 | > 40 µM | 7.6 µM | > 40 µM | 12.4 µM
O=C1NC(=O)/C(=C/c2cn(Cc3ccc(Cl)cc3)c3ccccc23)N1 | 25.4 µM | 21.4 µM | 25.4 µM | 25.3 µM
O=C1NC(=O)/C(=C/c2cn(Cc3ccc([N+](=O)[O-])cc3)c3ccccc23)N1 | > 40 µM | 10.9 µM | > 40 µM | 23.3 µM
